Assay results collected from several papers.
Lines come from different studies, so protocols differ.
Target: MAP kinase-interacting serine/threonine-protein kinase 2 (MKNK2, Homo sapiens, UniProt Q9HBH9)

SMILES	read-out	mode	technique	tested at	quantity	value
Cn1c(=O)n(-c2ccc(C(C)(C)C#N)cc2)c2c3cc(-c4cnc5ccccc5c4)ccc3ncc21	enzyme activity	inhibitor		10 µM	remaining activity	94%
CC(C)(O)[C@H]1CC[C@H](Nc2ccc3ncc(-c4cccc(C(F)(F)F)c4)n3n2)CC1	enzyme activity	inhibitor		1 µM	remaining activity	66.5%
CSc1nc(C)c(-c2ccnc(Nc3ccc(N4CCOCC4)cc3)c2)[nH]1	enzyme activity	inhibitor		10 µM	inhibition	94.9%
C[C@@H]1CN(c2cc(-c3nn(C)c4ccc(OC5(C)CC5)cc34)ncn2)C[C@H](C)O1	cell-free assay		competition with immobilised ligand	1 µM	remaining binding	67%
CCN(CC)CCNC(=O)c1c(C)[nH]c(/C=C2\C(=O)Nc3ccc(F)cc32)c1C	enzyme activity	inhibitor		0.3 µM	inhibition	-18%
CC(C)(O)c1cncc(-c2nc3ccc(F)cc3n2C2CC2)c1	cell-free assay		competition with immobilised ligand	1 µM	remaining binding	100%
Cc1cnc(NC2CCOCC2)nc1-n1cnc(C(=O)NC(CN)c2cc(F)cc(Cl)c2)c1 (centres unmarked)	enzyme activity	inhibitor	radiometric	1 µM	remaining activity	25%
Cc1ccc(Nc2nccc(N(C)c3ccc4c(C)n(C)nc4c3)n2)cc1S(N)(=O)=O	enzyme activity	inhibitor		10 µM	inhibition	9%
O=C1NC(=O)c2cc(Nc3ccc(F)cc3)c(Nc3ccc(F)cc3)cc21	cell-free assay			0.5 µM	remaining signal	101%
CCC(=O)N[C@H]1CC[C@@H](C(=O)N(C)c2ccc(-c3nc4ccccc4o3)cc2)C1	cell-free assay		competition with immobilised ligand	1 µM	remaining binding	100%
Cc1ncc(C(=O)Nc2ccc(CN3CCN(C)CC3)c(C(F)(F)F)c2)cc1C#Cc1cnc2cccnn12	enzyme activity	inhibitor		0.123 µM	inhibition	51%
CC/C(=N\NC(=O)NCc1cccc(O)c1)c1ccc(O)c(C)c1O	enzyme activity	inhibitor		0.1 µM	inhibition	-2.9%
FC(F)c1nc2ccccc2n1-c1nc(N2CCOCC2)nc(N2CCOCC2)n1	enzyme activity	inhibitor		10 µM	remaining activity	101%
COc1cc2c(N3CCN(C(=O)Nc4ccc(OC(C)C)cc4)CC3)ncnc2cc1OCCCN1CCCCC1	cell-free assay			0.5 µM	remaining signal	99%
FC(F)(F)Oc1cccc(-c2cnc3ccc(-c4ccncc4)nn23)c1	enzyme activity	inhibitor	radiometric	5 µM	activity vs control	81%
N#CCCc1ccc2c(c1)-c1[nH]c3ccc([N+](=O)[O-])cc3c1CC(=O)N2	cell-free assay			0.5 µM	remaining signal	87.7%

SMILES	read-out	mode	technique	tested at	quantity	value
Cc1ccc(C(=O)Nc2ccc(CN3CCN(C)CC3)c(C(F)(F)F)c2)cc1C#Cc1cnc2cccnn12	enzyme activity	inhibitor		23.5 nM	remaining activity	33%
CNC(=O)c1cc(Oc2ccc(NC(=O)Nc3ccc(Cl)c(C(F)(F)F)c3)cc2)ccn1	enzyme activity	inhibitor		10 µM	inhibition	90%
O=C(Nc1cnn(-c2csc(C(=O)NC3COC3)c2)c1)Nc1c(F)cccc1Cl	enzyme activity	inhibitor		5 µM	remaining activity	90.8%
Cc1ccc(NC(=O)c2ccc(C)c(C(F)(F)F)c2)cc1C#Cc1nn(C2CCC(O)CC2)c2ncnc(N)c12 (centres unmarked)	cell-free assay			10 µM	remaining signal	96%
Nc1nc(Nc2ccccc2)sc1C(=O)c1c(F)cccc1F	enzyme activity	inhibitor		10 µM	remaining activity	99%
Nc1nc(Nc2ccc(S(N)(=O)=O)cc2)nn1C(=O)c1c(F)cccc1F	cell-free assay			0.5 µM	remaining signal	95.9%
O=C(NCc1ncc(C(F)(F)F)cc1Cl)c1ccc2c(c1)C1(CCS(=O)(=O)CC1)[C@@H](C1CC1)N2S(=O)(=O)c1ccc(F)cc1	cell-free assay		competition with immobilised ligand	1 µM	remaining binding	76%
CC(C)(C)C(=O)c1sc(NC2CCCCC2)nc1N	enzyme activity	inhibitor		10 µM	remaining activity	96%
O=C(N[C@H]1CCCCC/C=C\C2C[C@@]2(C(=O)O)NC(=O)[C@@H]2C[C@@H](Oc3ccncc3)CN2C1=O)OC1CCCC1 (some centres unmarked)	binding		competition with immobilised ligand	1 µM	remaining binding	75%
CC(C)(C)c1nc(-c2cccc(NS(=O)(=O)c3c(F)cccc3F)c2F)c(-c2ccnc(N)n2)s1	enzyme activity	inhibitor	radiometric	1 µM	remaining activity	63%
COc1cc(-c2cn(C3CCc4ccccc4N(CC(F)(F)F)C3=O)nn2)ccc1-n1ccc(C)n1 (centres unmarked)	cell-free assay		competition with immobilised ligand	1 µM	remaining binding	66%
COc1cc(/C=C/C(=O)CC(=O)/C=C/c2ccc(O)c(OC)c2)ccc1O	enzyme activity	inhibitor		1 µM	activity vs control	129%
Cc1c[nH]c2nccc(Oc3c(F)cc(Nc4cc(Cl)nc(N)n4)cc3F)c12	cell-free assay		competition with immobilised ligand	0.1 µM	remaining binding	90%
O=C(CSc1nc2nccnc2c(=O)n1CCc1ccccc1)Nc1nccs1	enzyme activity	inhibitor		10 µM	inhibition	-11%
CC1=C(C#N)[C@@H](c2ccc3[nH]nc(C)c3c2)C(C#N)=C(c2ccc(Cl)cc2)N1	cell-free assay		competition with immobilised ligand	1 µM	remaining binding	90.6%
COc1cc(Nc2cnc(C#N)c(O[C@H](C)CN(C)C)n2)ncc1-c1cnn(C)c1	enzyme activity	inhibitor	radiometric	1 µM	remaining activity	98%
